Reference: ChEMBL document CHEMBL2016547, “An efficient and convenient microwave-assisted chemical synthesis of (thio)xanthones with additional in vitro and in silico characterization” (Bioorg Med Chem, 2012)
Values after ≈ are worked out from the molar mass of the structure shown.

Experiments:
Streptococcus pyogenes = assay: Antibacterial activity against Streptococcus pyogenes ATCC 700294 after 20 to 22 hrs by broth microdilution method; assay type: functional; conditions: M1 GAS
Outline: (§1)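 CLSI broth microdilution MIC. Twofold compound dilutions spanned 128-0.5 µg/mL, with azithromycin as comparator. Streptococci were grown on Columbia agar with 5% sheep blood, and their broth used 5% horse serum instead of lysed blood. H. influenzae was grown on Mueller-Hinton chocolate agar and staphylococci on Mueller-Hinton agar. Direct colony suspension gave 5x10⁴ CFU/well. Plates were read visually after 20-22 h at 37°C in ambient air.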

Escherichia coli = assay: Antibacterial activity against Escherichia coli ATCC 25922 after 20 to 22 hrs by broth microdilution method; assay type: functional; outline: as §1
Moraxella catarrhalis = assay: Antibacterial activity against Moraxella catarrhalis ATCC 23246 after 20 to 22 hrs by broth microdilution method; assay type: functional; outline: as §1
Staphylococcus aureus = assay: Antibacterial activity against Staphylococcus aureus ATCC 29213 after 20 to 22 hrs by broth microdilution method; assay type: functional; outline: as §1
HepG2 = assay: Cytotoxicity against human HepG2 cells assessed as NADH level after overnight incubation by MTS assay; assay type: cell-based
Outline: (§2)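 Cells were maintained in RPMI 1640 with 10% FBS at 37°C under 5% CO₂. Compounds were twofold serially diluted across 100-0.2 µM, and 5x10⁴ cells/well were added and incubated overnight at 37°C, 5% CO₂. MTS reagent was then added for 1 h under the same conditions, and absorbance was read at 490 nm.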

Haemophilus influenzae = assay: Antibacterial activity against Haemophilus influenzae ATCC 49247 after 20 to 22 hrs by broth microdilution method; assay type: functional; outline: as §1
Streptococcus pneumoniae = assay: Antibacterial activity against Streptococcus pneumoniae ATCC 49619 after 20 to 22 hrs by broth microdilution method; assay type: functional; outline: as §1
Jurkat = assay: Cytotoxicity against human Jurkat T cells assessed as NADH level after overnight incubation by MTS assay; assay type: cell-based; outline: as §2

| SMILES | MIC (Streptococcus pyogenes) | MIC (Escherichia coli) | MIC (Moraxella catarrhalis) | MIC (Staphylococcus aureus) | IC50 (HepG2) | MIC (Haemophilus influenzae) | MIC (Streptococcus pneumoniae) | IC50 (Jurkat) |
| --- | --- | --- | --- | --- | --- | --- | --- | --- |
| O=c1c2ccc(O)cc2oc2cc(O)cc(O)c12 | > 128 mg/L | > 128 mg/L | 2 mg/L (≈ 8.19 µM) | 64 mg/L (≈ 262 µM) | > 100 µM | 32 mg/L (≈ 131 µM) | > 128 mg/L | > 100 µM |
| CC(=O)Oc1ccc2c(=O)c3c(OC(C)=O)cccc3oc2c1 | > 128 mg/L | > 128 mg/L | 16 mg/L (≈ 51.2 µM) | 64 mg/L (≈ 205 µM) | 90 µM | 128 mg/L (≈ 410 µM) | > 128 mg/L | > 100 µM |
| O=c1c2cccc(O)c2oc2cc(O)cc(O)c12 | > 128 mg/L | > 128 mg/L | 16 mg/L (≈ 65.5 µM) | > 128 mg/L | > 100 µM | > 128 mg/L | > 128 mg/L | > 100 µM |
| CC(=O)Oc1ccc2c(=O)c3c(OC(C)=O)cc(OC(C)=O)cc3oc2c1 | > 128 mg/L | > 128 mg/L | 4 mg/L (≈ 10.8 µM) | 64 mg/L (≈ 173 µM) | > 100 µM | 128 mg/L (≈ 346 µM) | > 128 mg/L | > 100 µM |
| O=c1c2ccc(O)cc2oc2cccc(O)c12 | > 128 mg/L | > 128 mg/L | 8 mg/L (≈ 35.1 µM) | 32 mg/L (≈ 140 µM) | 93 µM | > 128 mg/L | > 128 mg/L | 75 µM |
| CC[C@H]1OC(=O)[C@H](C)[C@@H](O[C@H]2C[C@@](C)(OC)[C@@H](O)[C@H](C)O2)[C@H](C)[C@@H](O[C@@H]2O[C@H](C)C[C@H](N(C)C)[C@H]2O)[C@](C)(O)C[C@@H](C)CN(C)[C@H](C)[C@@H](O)[C@]1(C)O [AZITHROMYCIN] | < 0.125 mg/L | 2 mg/L (≈ 2.67 µM) | < 0.125 mg/L | 1 mg/L (≈ 1.34 µM) |  | 1 mg/L (≈ 1.34 µM) | < 0.125 mg/L |  |
| CC(=O)Oc1cc(OC(C)=O)c2c(=O)c3ccccc3oc2c1 | > 128 mg/L | > 128 mg/L | 32 mg/L (≈ 102 µM) | 128 mg/L (≈ 410 µM) | > 100 µM | 128 mg/L (≈ 410 µM) | > 128 mg/L | > 100 µM |
| O=c1c2ccccc2oc2cc(O)cc(O)c12 | > 128 mg/L | > 128 mg/L | 16 mg/L (≈ 70.1 µM) | 64 mg/L (≈ 280 µM) | > 100 µM | 64 mg/L (≈ 280 µM) | > 128 mg/L | > 100 µM |
| O=c1c2ccccc2sc2cc(O)cc(O)c12 | > 128 mg/L | > 128 mg/L | 8 mg/L (≈ 32.8 µM) | 16 mg/L (≈ 65.5 µM) | > 100 µM | 16 mg/L (≈ 65.5 µM) | > 128 mg/L | > 100 µM |
| CC(=O)Oc1cc(OC(C)=O)c2c(=O)c3ccccc3sc2c1 | > 128 mg/L | > 128 mg/L | 64 mg/L (≈ 195 µM) | > 128 mg/L | > 100 µM | > 128 mg/L | > 128 mg/L | > 100 µM |
| CC(=O)Oc1cc(OC(C)=O)c2c(=O)c3cc(OC(C)=O)ccc3oc2c1 | > 128 mg/L | > 128 mg/L | > 128 mg/L | > 128 mg/L | > 100 µM | > 128 mg/L | > 128 mg/L | > 100 µM |
| CC(=O)Oc1cc(OC(C)=O)c2c(=O)c3cccc(OC(C)=O)c3oc2c1 | > 128 mg/L | > 128 mg/L | > 128 mg/L | > 128 mg/L | > 100 µM | > 128 mg/L | > 128 mg/L | 92 µM |
| O=c1c2c(O)cccc2oc2cc(O)cc(O)c12 | > 128 mg/L | > 128 mg/L | 8 mg/L (≈ 32.8 µM) | 8 mg/L (≈ 32.8 µM) | 90 µM | 16 mg/L (≈ 65.5 µM) | 128 mg/L (≈ 524 µM) | 83 µM |
| O=c1c2cc(O)ccc2oc2cc(O)cc(O)c12 | > 128 mg/L | > 128 mg/L | 128 mg/L (≈ 524 µM) | 128 mg/L (≈ 524 µM) | > 100 µM | > 128 mg/L | > 128 mg/L | > 100 µM |
| CC(=O)Oc1cccc2oc3ccccc3c(=O)c12 | > 128 mg/L | > 128 mg/L | 128 mg/L (≈ 503 µM) | > 128 mg/L | > 100 µM | > 128 mg/L | > 128 mg/L | 78 µM |
| O=c1c2ccccc2oc2cccc(O)c12 | > 128 mg/L | > 128 mg/L | 128 mg/L (≈ 603 µM) | > 128 mg/L | > 100 µM | > 128 mg/L | > 128 mg/L | > 100 µM |
| CC(=O)Oc1cc(OC(C)=O)c2c(=O)c3c(OC(C)=O)cccc3oc2c1 | > 128 mg/L | > 128 mg/L | 128 mg/L (≈ 346 µM) | 128 mg/L (≈ 346 µM) | 93 µM | > 128 mg/L | > 128 mg/L | 62 µM |
